Laboratory results as given in ChEMBL document CHEMBL1949512, “RO4383596, an orally active KDR, FGFR, and PDGFR inhibitor: synthesis and biological evaluation” (Bioorg Med Chem, 2005).

Assays:
[1] = tested on: Mus musculus; test: Antiangiogenic activity in C57/BL6 mouse cornea assessed as inhibition of bFGF-induced angiogenesis at 100 mg/kg, po bid for 5 days by corneal pocket assay relative to control; type: functional; conditions: 120 h
Summary of the method: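 bFGF-impregnated pellets were implanted in corneas of female C57/BL6 mice aged 5–7 weeks. Oral dosing twice daily began the same day for 5 days. The neovascularized area was quantitated against vehicle-treated animals (2% Klucel LF, 0.1% Tween 80 in water).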

[2] = target: Epidermal growth factor receptor (Homo sapiens, UniProt P00533); test: Inhibition of human recombinant His-tagged intracellular domain of EGFR using biotin-EEEEYFELV as substrate by HTRF assay
Chain of Epidermal growth factor receptor (P00533 whole entry, the tested form may be a part): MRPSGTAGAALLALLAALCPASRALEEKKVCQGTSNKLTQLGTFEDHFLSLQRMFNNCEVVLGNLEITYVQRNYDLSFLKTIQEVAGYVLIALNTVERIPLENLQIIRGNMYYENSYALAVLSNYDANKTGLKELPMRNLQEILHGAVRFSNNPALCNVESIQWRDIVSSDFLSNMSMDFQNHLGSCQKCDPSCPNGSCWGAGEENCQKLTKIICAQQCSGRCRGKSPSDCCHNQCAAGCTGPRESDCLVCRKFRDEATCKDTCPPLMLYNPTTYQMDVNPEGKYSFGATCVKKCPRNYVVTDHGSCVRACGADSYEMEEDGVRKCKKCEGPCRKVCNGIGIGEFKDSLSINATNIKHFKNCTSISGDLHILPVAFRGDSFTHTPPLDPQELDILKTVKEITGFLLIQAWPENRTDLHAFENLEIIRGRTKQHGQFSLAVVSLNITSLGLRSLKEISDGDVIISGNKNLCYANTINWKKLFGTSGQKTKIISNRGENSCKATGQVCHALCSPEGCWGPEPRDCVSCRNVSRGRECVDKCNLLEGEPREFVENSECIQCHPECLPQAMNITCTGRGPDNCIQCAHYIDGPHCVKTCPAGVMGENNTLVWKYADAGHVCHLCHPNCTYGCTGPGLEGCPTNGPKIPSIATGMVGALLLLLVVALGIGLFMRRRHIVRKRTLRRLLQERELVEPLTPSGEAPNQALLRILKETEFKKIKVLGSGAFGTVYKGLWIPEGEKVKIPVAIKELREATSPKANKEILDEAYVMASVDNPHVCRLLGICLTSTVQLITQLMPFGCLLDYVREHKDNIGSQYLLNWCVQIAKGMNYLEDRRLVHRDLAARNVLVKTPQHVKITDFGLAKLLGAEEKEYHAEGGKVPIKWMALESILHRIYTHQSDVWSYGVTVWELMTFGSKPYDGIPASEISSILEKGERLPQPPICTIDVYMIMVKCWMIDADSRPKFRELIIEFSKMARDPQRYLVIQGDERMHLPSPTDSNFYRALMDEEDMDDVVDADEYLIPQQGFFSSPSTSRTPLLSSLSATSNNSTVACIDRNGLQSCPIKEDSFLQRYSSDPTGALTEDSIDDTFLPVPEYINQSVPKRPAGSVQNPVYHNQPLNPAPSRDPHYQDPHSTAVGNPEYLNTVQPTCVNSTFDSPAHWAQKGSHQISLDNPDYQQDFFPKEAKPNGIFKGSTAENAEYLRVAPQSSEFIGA

[3] = Oral bioavailability in athymic nude mouse at 50 mg/kg; type: ADME, organism-based; conditions: in vivo
Summary of the method: (§1)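 Athymic nude mice received one dose, either iv 10 mg/kg in 2% DMA/10% PEG400/88% of 40% HPBCD in water, or po 50 mg/kg in 2% Klucel LF/0.1% Tween 80. Retro-orbital or terminal cardiac blood was drawn from 1 min (iv) or 5 min (po) to 24 h into EDTA. Plasma was analysed by LC-MS/MS. Composite parameters were obtained by non-compartmental analysis, with AUC extrapolated to infinity.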

[4] = tested on: Mus musculus; test: Antiangiogenic activity in C57/BL6 mouse cornea assessed as inhibition of VEGF-induced angiogenesis at 25 mg/kg, po bid for 7 days by corneal pocket assay relative to control; type: functional; conditions: 168 h
Summary of the method: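 VEGF-impregnated pellets were implanted in corneas of female C57/BL6 mice aged 5–7 weeks. Oral twice-daily dosing started the same day and ran 7 days. The area of vascularization was then quantitated relative to animals given vehicle (2% Klucel LF, 0.1% Tween 80 in water).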

[5] = Clearance in athymic nude mouse at 10 mg/kg, iv; type: ADME, organism-based; design: dose 10 mg/kg, route intravenous; conditions: in vivo; summary of the method: as §1
[6] = target: Protein kinase C delta type (Homo sapiens, UniProt Q05655); test: Inhibition of PKCdelta by IMAP assay
Chain of Protein kinase C delta type (Q05655 whole entry): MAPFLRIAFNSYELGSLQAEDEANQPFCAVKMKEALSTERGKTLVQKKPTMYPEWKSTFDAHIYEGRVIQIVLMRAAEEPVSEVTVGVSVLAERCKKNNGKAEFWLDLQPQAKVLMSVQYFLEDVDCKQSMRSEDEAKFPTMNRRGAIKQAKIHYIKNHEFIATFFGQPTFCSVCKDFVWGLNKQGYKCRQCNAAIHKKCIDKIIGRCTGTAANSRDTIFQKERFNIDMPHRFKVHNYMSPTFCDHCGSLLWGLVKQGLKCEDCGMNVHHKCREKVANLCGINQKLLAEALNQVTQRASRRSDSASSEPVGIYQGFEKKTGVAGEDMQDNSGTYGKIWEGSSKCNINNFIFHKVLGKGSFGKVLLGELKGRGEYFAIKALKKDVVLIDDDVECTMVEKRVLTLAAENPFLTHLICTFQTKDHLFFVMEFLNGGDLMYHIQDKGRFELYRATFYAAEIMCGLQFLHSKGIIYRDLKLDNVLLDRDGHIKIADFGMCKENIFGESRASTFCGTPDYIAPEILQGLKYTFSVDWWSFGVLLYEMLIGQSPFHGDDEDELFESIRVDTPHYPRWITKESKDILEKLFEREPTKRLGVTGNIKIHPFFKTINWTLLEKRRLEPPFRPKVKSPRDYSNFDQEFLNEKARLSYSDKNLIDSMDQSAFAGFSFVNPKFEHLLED
Summary of the method: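 IMAP fluorescence-polarization assay, in which phosphorylated fluorescent peptide substrates bind immobilized metal beads. Reactions ran at ATP three times Km.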

IC50 [2]: 310 nM
bioavailability [3]: 93%
clearance [5]: 15.1 mL/min/kg
IC50 [6]: > 125000 nM
SMILES: COc1ccc(N2Cc3cnc(Nc4ccccc4)nc3N([C@@H]3CC[C@@H](O)C3)C2=O)cc1 (racemic)
inhibition in vivo at 100 mg/kg [1]: 97%
inhibition in vivo at 25 mg/kg [4]: 81%
